Results: ChEMBL document CHEMBL1759916, “Bicyclo[2.2.2]octyltriazole inhibitors of 11β-hydoxysteroid dehydrogenase type 1. Pharmacological agents for the treatment of metabolic syndrome” (Bioorg Med Chem Lett, 2011)
pIC50: −log10 of the molar value.

target: T1, 11-beta-hydroxysteroid dehydrogenase type 2 (Homo sapiens, UniProt P80365); assay: Inhibition of human 11beta-HSD2 expressed in CHO-K1 cells assessed as conversion of [3H]-cortisol to [3H]-cortisone by scintillation proximity assay; type: cell-based; settings: not given
T1 sequence (P80365 whole entry): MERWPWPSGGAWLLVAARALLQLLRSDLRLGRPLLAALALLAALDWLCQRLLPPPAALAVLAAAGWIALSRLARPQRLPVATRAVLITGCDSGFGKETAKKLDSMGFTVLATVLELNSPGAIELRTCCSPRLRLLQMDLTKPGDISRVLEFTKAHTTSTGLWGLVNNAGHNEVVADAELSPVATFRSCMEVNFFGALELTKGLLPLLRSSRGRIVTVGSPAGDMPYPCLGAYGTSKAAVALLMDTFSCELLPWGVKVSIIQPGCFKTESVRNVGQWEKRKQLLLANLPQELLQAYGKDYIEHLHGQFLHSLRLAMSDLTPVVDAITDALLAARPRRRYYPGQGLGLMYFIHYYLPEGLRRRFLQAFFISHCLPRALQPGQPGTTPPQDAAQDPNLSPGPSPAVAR

pIC50 | SMILES
< 5.40 | Cn1c(-c2ccccc2C(F)(F)F)nnc1C12CCC(CCS(=O)(=O)c3ccc(F)cc3)(CC1)CC2
5.80 | Cn1c(-c2ccccc2C(F)(F)F)nnc1C12CCC(CCS(=O)(=O)CC(F)(F)F)(CC1)CC2
< 5.40 | CCOCC12CCC(c3nnc(-c4ccccc4C(F)(F)F)n3C)(CC1)CC2
5.89 | CCCCCC12CCC(c3nnc(-c4ccccc4C(F)(F)F)n3C)(CC1)CC2
< 5.40 | CCCS(=O)(=O)CCC12CCC(c3nnc(-c4ccccc4C(F)(F)F)n3C)(CC1)CC2
< 5.40 | Cn1c(-c2ccccc2C(F)(F)F)nnc1C12CCC(CCCC(C)(F)F)(CC1)CC2
< 5.40 | CCSCCC12CCC(c3nnc(-c4ccccc4C(F)(F)F)n3C)(CC1)CC2
< 5.40 | Cn1c(-c2ccccc2C(F)(F)F)nnc1C12CCC(CCS(C)(=O)=O)(CC1)CC2

tested on: not listed separately; assay: Clearance in C57 mouse at 2 mg/kg, iv; type: ADME, organism-based; design: dose 2 mg/kg, route intravenous; settings: in vivo
Outline: (§1)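 Mouse PK from 2 mg/kg IV and 10 mg/kg oral dosing. The PO AUC is reported normalized to dose.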

clearance [mL/min/kg] | SMILES
273 | CCCCCC12CCC(c3nnc(-c4ccccc4C(F)(F)F)n3C)(CC1)CC2
14 | Cn1c(-c2ccccc2C(F)(F)F)nnc1C12CCC(CCCC(C)(F)F)(CC1)CC2

tested on: Mus musculus; assay: Inhibition of 11beta-HSD1 in ICR mouse assessed as inhibition of conversion of [3H]-cortisone to [3H]-cortisol at 10 mg/kg, po administered 16 hrs before [3H]-cortisone challenge; type: functional; settings: not given
Outline: (§2)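 Mouse pharmacodynamic model. Compound given 10 mg/kg PO, then 3H-cortisone by tail vein injection 1, 4 or 16 h after dosing. […] Plasma compound levels were measured after the PD studies.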

SMILES | inhibition in vivo at 10 mg/kg [%]
Cn1c(-c2ccccc2C(F)(F)F)nnc1C12CCC(CCS(=O)(=O)c3ccc(F)cc3)(CC1)CC2 | 2
Cn1c(-c2ccccc2C(F)(F)F)nnc1C12CCC(CCS(=O)(=O)CC(F)(F)F)(CC1)CC2 | 67
CCOCC12CCC(c3nnc(-c4ccccc4C(F)(F)F)n3C)(CC1)CC2 | 3
CCCS(=O)(=O)CCC12CCC(c3nnc(-c4ccccc4C(F)(F)F)n3C)(CC1)CC2 | 47
Cn1c(-c2ccccc2C(F)(F)F)nnc1C12CCC(CCCC(C)(F)F)(CC1)CC2 | 94
CCSCCC12CCC(c3nnc(-c4ccccc4C(F)(F)F)n3C)(CC1)CC2 | 72
Cn1c(-c2ccccc2C(F)(F)F)nnc1C12CCC(CCS(C)(=O)=O)(CC1)CC2 | 63

tested on: not listed separately; assay: Bioavailability in C57 mouse at 2 mg/kg, iv and 10 mg/kg, po; type: ADME, organism-based; settings: in vivo; outline: as §1

bioavailability [%] | SMILES
20 | CCCCCC12CCC(c3nnc(-c4ccccc4C(F)(F)F)n3C)(CC1)CC2
36 | Cn1c(-c2ccccc2C(F)(F)F)nnc1C12CCC(CCCC(C)(F)F)(CC1)CC2

target: T2, 11-beta-hydroxysteroid dehydrogenase type 2 (Mus musculus, UniProt P51661); assay: Inhibition of mouse 11beta-HSD2 expressed in CHO-K1 cells assessed as conversion of [3H]-cortisol to [3H]-cortisone by scintillation proximity assay; type: cell-based; settings: not given
T2 sequence (P51661 whole entry): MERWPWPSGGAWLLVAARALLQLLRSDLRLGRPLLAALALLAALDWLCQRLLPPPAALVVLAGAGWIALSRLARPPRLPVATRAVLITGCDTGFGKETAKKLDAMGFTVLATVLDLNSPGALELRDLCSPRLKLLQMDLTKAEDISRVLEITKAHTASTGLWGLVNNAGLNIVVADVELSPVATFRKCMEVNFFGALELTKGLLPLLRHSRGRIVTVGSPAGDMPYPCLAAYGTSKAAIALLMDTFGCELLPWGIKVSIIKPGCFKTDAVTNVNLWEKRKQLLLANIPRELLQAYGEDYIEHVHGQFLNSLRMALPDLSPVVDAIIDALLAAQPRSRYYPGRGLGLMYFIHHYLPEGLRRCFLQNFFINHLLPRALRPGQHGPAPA
Outline: (§3)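 Scintillation proximity assay (SPA). IC50 values are the average of two determinations.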

pIC50 | SMILES
< 5.40 | Cn1c(-c2ccccc2C(F)(F)F)nnc1C12CCC(CCS(=O)(=O)c3ccc(F)cc3)(CC1)CC2
< 5.40 | Cn1c(-c2ccccc2C(F)(F)F)nnc1C12CCC(CCS(=O)(=O)CC(F)(F)F)(CC1)CC2
< 5.40 | CCOCC12CCC(c3nnc(-c4ccccc4C(F)(F)F)n3C)(CC1)CC2
< 5.40 | CCCCCC12CCC(c3nnc(-c4ccccc4C(F)(F)F)n3C)(CC1)CC2
< 5.40 | CCCS(=O)(=O)CCC12CCC(c3nnc(-c4ccccc4C(F)(F)F)n3C)(CC1)CC2
< 5.40 | Cn1c(-c2ccccc2C(F)(F)F)nnc1C12CCC(CCCC(C)(F)F)(CC1)CC2
< 5.40 | CCSCCC12CCC(c3nnc(-c4ccccc4C(F)(F)F)n3C)(CC1)CC2
< 5.40 | Cn1c(-c2ccccc2C(F)(F)F)nnc1C12CCC(CCS(C)(=O)=O)(CC1)CC2

target: 11-beta-hydroxysteroid dehydrogenase 1 (Mus musculus, UniProt P50172); assay: Inhibition of mouse 11beta-HSD1 expressed in CHO-K1 cells assessed as conversion of [3H]-cortisone to [3H]-cortisol by scintillation proximity assay; type: cell-based; settings: not given
Sequence (P50172 whole entry): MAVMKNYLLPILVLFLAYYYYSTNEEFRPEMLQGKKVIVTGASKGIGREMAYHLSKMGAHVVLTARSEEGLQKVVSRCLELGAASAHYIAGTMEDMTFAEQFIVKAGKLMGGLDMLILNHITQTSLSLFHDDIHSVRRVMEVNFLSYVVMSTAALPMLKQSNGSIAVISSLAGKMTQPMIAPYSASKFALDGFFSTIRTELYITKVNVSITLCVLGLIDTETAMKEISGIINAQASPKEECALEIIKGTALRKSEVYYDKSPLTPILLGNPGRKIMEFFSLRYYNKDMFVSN

pIC50 | SMILES
8.74 | Cn1c(-c2ccccc2C(F)(F)F)nnc1C12CCC(CCS(=O)(=O)c3ccc(F)cc3)(CC1)CC2
8.82 | Cn1c(-c2ccccc2C(F)(F)F)nnc1C12CCC(CCS(=O)(=O)CC(F)(F)F)(CC1)CC2
8.70 | CCOCC12CCC(c3nnc(-c4ccccc4C(F)(F)F)n3C)(CC1)CC2
8.17 | CCCS(=O)(=O)CCC12CCC(c3nnc(-c4ccccc4C(F)(F)F)n3C)(CC1)CC2
> 9.00 | Cn1c(-c2ccccc2C(F)(F)F)nnc1C12CCC(CCCC(C)(F)F)(CC1)CC2
8.41 | CCSCCC12CCC(c3nnc(-c4ccccc4C(F)(F)F)n3C)(CC1)CC2
8.39 | Cn1c(-c2ccccc2C(F)(F)F)nnc1C12CCC(CCS(C)(=O)=O)(CC1)CC2

tested on: Mus musculus; assay: Inhibition of 11beta-HSD1 in ICR mouse assessed as inhibition of conversion of [3H]-cortisone to [3H]-cortisol at 10 mg/kg, po administered 4 hrs before [3H]-cortisone challenge; type: functional; settings: not given; outline: as §2

SMILES | inhibition in vivo at 10 mg/kg [%]
Cn1c(-c2ccccc2C(F)(F)F)nnc1C12CCC(CCS(=O)(=O)c3ccc(F)cc3)(CC1)CC2 | 63
Cn1c(-c2ccccc2C(F)(F)F)nnc1C12CCC(CCS(=O)(=O)CC(F)(F)F)(CC1)CC2 | 74
CCOCC12CCC(c3nnc(-c4ccccc4C(F)(F)F)n3C)(CC1)CC2 | 44
CCCCCC12CCC(c3nnc(-c4ccccc4C(F)(F)F)n3C)(CC1)CC2 | 98
CCCS(=O)(=O)CCC12CCC(c3nnc(-c4ccccc4C(F)(F)F)n3C)(CC1)CC2 | 89
Cn1c(-c2ccccc2C(F)(F)F)nnc1C12CCC(CCCC(C)(F)F)(CC1)CC2 | 99
CCSCCC12CCC(c3nnc(-c4ccccc4C(F)(F)F)n3C)(CC1)CC2 | 79
Cn1c(-c2ccccc2C(F)(F)F)nnc1C12CCC(CCS(C)(=O)=O)(CC1)CC2 | 96

target: 11-beta-hydroxysteroid dehydrogenase 1 (Homo sapiens, UniProt P28845); assay: Inhibition of human 11beta-HSD1 expressed in CHO-K1 cells assessed as conversion of [3H]-cortisone to [3H]-cortisol by scintillation proximity assay; type: cell-based; settings: not given; outline: as §3
Sequence (P28845 whole entry): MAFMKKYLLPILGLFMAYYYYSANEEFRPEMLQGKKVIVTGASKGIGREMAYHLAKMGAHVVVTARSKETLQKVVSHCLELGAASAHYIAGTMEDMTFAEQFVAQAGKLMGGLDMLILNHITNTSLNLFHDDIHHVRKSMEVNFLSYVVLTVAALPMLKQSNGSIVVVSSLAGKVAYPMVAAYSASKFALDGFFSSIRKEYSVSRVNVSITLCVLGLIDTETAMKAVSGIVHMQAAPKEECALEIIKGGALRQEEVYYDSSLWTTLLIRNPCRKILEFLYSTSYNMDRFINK

pIC50 | SMILES
8.26 | Cn1c(-c2ccccc2C(F)(F)F)nnc1C12CCC(CCS(=O)(=O)c3ccc(F)cc3)(CC1)CC2
8.43 | Cn1c(-c2ccccc2C(F)(F)F)nnc1C12CCC(CCS(=O)(=O)CC(F)(F)F)(CC1)CC2
8.40 | CCOCC12CCC(c3nnc(-c4ccccc4C(F)(F)F)n3C)(CC1)CC2
8.74 | CCCCCC12CCC(c3nnc(-c4ccccc4C(F)(F)F)n3C)(CC1)CC2
8.29 | CCCS(=O)(=O)CCC12CCC(c3nnc(-c4ccccc4C(F)(F)F)n3C)(CC1)CC2
> 9.00 | Cn1c(-c2ccccc2C(F)(F)F)nnc1C12CCC(CCCC(C)(F)F)(CC1)CC2
8.48 | CCSCCC12CCC(c3nnc(-c4ccccc4C(F)(F)F)n3C)(CC1)CC2
7.96 | Cn1c(-c2ccccc2C(F)(F)F)nnc1C12CCC(CCS(C)(=O)=O)(CC1)CC2
